Screens: PubChem BioAssay, several laboratories
This excerpt belongs to a sample that is enriched for hits.
UCH37 inh – human UCH37 deubiquitinating enzyme inhibition | Q9Y5K5 | purified proteasome/UCH37, Ub-AMC cleavage fluorescence | inhibition, % (no concentration beside the values) | 0.33% of 330,000 active | AID 588478;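 active = mean inhibition over replicate wells above about 20%, limit read from the data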;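 also: 0% = compound-free wells with enzyme and 100% = wells lacking proteasome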
Target sequence (Q9Y5K5 whole entry, looked up): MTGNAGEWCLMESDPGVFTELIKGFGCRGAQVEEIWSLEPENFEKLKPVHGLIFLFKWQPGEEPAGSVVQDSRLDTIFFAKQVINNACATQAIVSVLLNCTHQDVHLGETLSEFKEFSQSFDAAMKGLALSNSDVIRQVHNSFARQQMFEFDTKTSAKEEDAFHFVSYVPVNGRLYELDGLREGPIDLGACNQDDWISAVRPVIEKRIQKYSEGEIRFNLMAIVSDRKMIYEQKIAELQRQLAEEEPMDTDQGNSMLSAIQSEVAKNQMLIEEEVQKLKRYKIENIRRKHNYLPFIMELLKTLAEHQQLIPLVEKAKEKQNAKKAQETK
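Schedule: 30 min plus 25 min, room temperature / Material: human UCH37 within purified proteasomes / Technique: AMC fluorescence intensity at 355/460 nm / Buffer or medium: pH 7.4 Tris-HCl (50 mM) with ovalbumin, ATP-MgCl2, DTT / Controls: wells without proteasome as full block, compound-free enzyme plus substrate as uninhibited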
CHOP inh – blocks CHOP induction under ER stress; CHO-K1 CHOP-promoter luciferase, tunicamycin-induced, 15-18 h; inhibition, % at 10 µM; 3.8% of 220,000 active; AID 2732;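 active = compounds that reduced the stress-induced luciferase reporter signal by more than about 70% of percent inhibition, limit read from the data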;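 also: 0% = tunicamycin plus vehicle and 100% = wells without tunicamycin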
CTSL1 counter – cathepsin L1 inhibition, PFM18AAP counter-screen; AID 1906; recombinant F. hepatica cathepsin L1, Z-Leu-Arg-MCA fluorescence; 0.49% of 300,000 active; inhibition, % at 5.96 µM;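 active = inhibition above the mean of all tested compounds plus 3 SD, set per screening campaign, cut at about 17% in these data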;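 also: 0% = plate median of test compound wells and 100% = 1 µM Z-Phe-Ala-diazomethylketone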
CHOP UPR activ – activators of apoptotic arm of unfolded protein response (CHOP) | CHO-CHOP luciferase reporter, UPR activation, luminescence; percent of tunicamycin response over DMSO baseline | activation, % at 10 µM | 0.34% of 330,000 active;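 active = at 10 µM dose, activation of 40% or more, normalized to positive control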;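 also: 100% = tunicamycin at 10 µg/mL and 0% = DMSO alone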
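measured by = luciferase luminescence | assay system = CHO-CHOP cells, stable luciferase reporter of PERK-eIF2a-CHOP signalling | amount = 500 reporter cells seeded per well | timing = 6 h compound exposure at 37 °C after overnight seeding | controls = positive tunicamycin 10 µg/mL, negative DMSO alone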
XBP1 UPR activ – adaptive UPR (XBP1) activation | CHO-XBP1 luciferase reporter, IRE1-XBP1 UPR activation, luminescence; percent of tunicamycin response, DMSO as zero | activation, % at 20 µM | AID 463104 | 0.33% of 330,000 active;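 active = versus positive control, 20 µM dose yields 30% or more activation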;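 also: 100% = tunicamycin at 10 µg/mL and 0% = DMSO only wells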
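Material – CHO cell line with stable XBP1 luciferase reporter · Buffer or medium – F12 plus 10% FBS · Compound – single point, 20 µM final compound, 1% DMSO · Schedule – 16-18 h cell attachment at 37 °C, then 6 h compound exposure · Signal – Steady-Glo luminescence read · Benchmarks – high control tunicamycin 10 µg/mL final, low control DMSO vehicle only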
UPR CHOP confirm – apoptotic UPR (CHOP) activation, confirmed; CHO-CHOP cells, CHOP-luciferase reporter luminescence; percent of tunicamycin response, DMSO as zero; 64% of 1,000 active; AID 463112; activation, % at 10 µM; shares compounds with CHOP UPR activ; in the data active = activation above about 33%;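 also: 0% = DMSO wells and 100% = tunicamycin 10 µg/mL wells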
UPR XBP1 confirm – confirmation of adaptive unfolded protein response (XBP1) activators; shares compounds with XBP1 UPR activ; CHO-XBP1 IRE1-XBP1 luciferase reporter, luminescence; activation, % at 20 µM; 63% of 1,000 active; AID 485299;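 active = reporter signal at least 30% of the positive control's activation in two or more of four replicate wells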;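 also: plate controls were DMSO negative control for no effect and tunicamycin 10 µg/mL positive control for full effect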
An asterisk follows results filed as active.

CCn1c(O)c(/C=N/N2CCOCC2)c(=O)n(CC)c1=S was read as UCH37 inh 9.8, CHOP inh 10.1, CTSL1 counter 3.4, CHOP UPR activ -0.8 and XBP1 UPR activ -2.7.
Screening COc1cccc(N2C(=O)/C(=C/c3ccc(C)o3)C(=O)NC2=S)c1 returned UCH37 inh 4.9, CTSL1 counter 0.1, CHOP UPR activ 262.1*, XBP1 UPR activ -1.0 and UPR CHOP confirm 0.1.
Screening CCN(CC)c1ncnc2c1ncn2[C@@H]1O[C@H](COP(=O)(O)OP(=O)(O)C(Br)(Br)P(=O)(O)O)[C@@H](O)[C@H]1O returned CHOP inh -19.9.
For CCCCn1c(NC(=O)c2ccco2)c(C(=O)OCC)c2nc3ccccc3nc21 the results were UCH37 inh -140.8, CHOP inh -51.1, CTSL1 counter -7.4, CHOP UPR activ 47.0*, XBP1 UPR activ 40.4*, UPR CHOP confirm 0.8 and UPR XBP1 confirm -0.9.
For COc1ccc(/C=C2/C(=O)N(Cc3ccco3)C(=O)N(C(C)C)C2=O)cc1 the results were UCH37 inh 7.4, CHOP inh -34.3, CTSL1 counter -2.7, CHOP UPR activ -1.7 and XBP1 UPR activ -1.6.
For CCCCCn1c(=O)c(C(=O)Nc2ncccc2C)c(O)c2ccccc21 the results were UCH37 inh -0.3, CTSL1 counter 3.1, CHOP UPR activ 46.1*, XBP1 UPR activ 35.7* and UPR CHOP confirm 23.9.
CC1=C[C@@H](C)CC=C[C@H]2[C@@H]3O[C@]3(C)[C@@H](C)[C@H]3[C@H](Cc4c[nH]c5ccccc45)NC(=O)[C@]32C(=O)C=CC(=O)[C@@H]1O was read as UCH37 inh 1.4.
Screening CN1CCN(C(=O)Cc2nc3ccccc3[nH]2)CC1 returned UCH37 inh -4.7, CHOP inh -7.5, CTSL1 counter -2.4, CHOP UPR activ -0.2 and XBP1 UPR activ 0.4.
Cc1ccc(Cn2nnnc2CN2CCC(n3nnc4cc(C(F)(F)F)ccc43)CC2)cc1 was read as UCH37 inh 2.7, CHOP inh 55.6, CTSL1 counter 6.0, CHOP UPR activ 1.2 and XBP1 UPR activ 1.7.
For CCn1c(O)c(N=Nc2cccc(S(=O)(=O)N3CCOCC3)c2)c(=O)n(CC)c1=S the results were UCH37 inh 4.6, CHOP inh 13.5, CTSL1 counter 1.9, CHOP UPR activ 41.4*, XBP1 UPR activ -1.1 and UPR CHOP confirm 4.6.
Cc1c(C(=O)c2cccc3ccccc23)c2cccc3c2n1[C@H](CN1CCOCC1)CO3 was read as UCH37 inh 4.0, CHOP inh -94.5, CTSL1 counter -11.1, CHOP UPR activ 58.2*, XBP1 UPR activ 29.5 and UPR CHOP confirm 39.8*.
CC(C)N1C(=O)/C(=C/C=C/c2ccco2)C(=O)N(Cc2ccco2)C1=O was read as UCH37 inh 3.6, CHOP inh 16.0, CTSL1 counter -1.5, CHOP UPR activ 45.1*, XBP1 UPR activ 8.3 and UPR CHOP confirm 156.4*.
CCCN(CCC)[C@@H]1CCc2c(F)ccc(O)c2C1 was read as CHOP inh -15.2.
Screening O=C(OCCOc1ccccc1)c1cc(S(=O)(=O)N2CCOCC2)ccc1Cl returned UCH37 inh 1.7, CHOP UPR activ 0.8 and XBP1 UPR activ -0.3.
`Cc1cc(C)cc(N2C(=O)NC(=O)/C(=C\c3cccn3-c3ccccc3)C2=O)c1` gave CHOP inh 51.7, CTSL1 counter -2.7, CHOP UPR activ 188.6*, XBP1 UPR activ -4.0 and UPR CHOP confirm 332.9*.
CN1C(=O)/C(=C/c2cccn2-c2ccc3ccccc3c2)C(=O)NC1=S was read as UCH37 inh 7.3, CHOP inh 52.6, CTSL1 counter 0.9, CHOP UPR activ 145.3*, XBP1 UPR activ 115.5*, UPR CHOP confirm 151.1* and UPR XBP1 confirm -5.7.
For CN(CCc1ccccc1)Cc1c[nH]c2ccccc12 the results were UCH37 inh -0.6, CTSL1 counter 0.5, CHOP UPR activ 87.8*, XBP1 UPR activ 4.7 and UPR CHOP confirm 19.6.
